Source: article PMC4591930 (Angewandte Chemie (International ed. in English), 2015)
Where a SMILES comes first, the peptide text is derived from it. [ ]: non-standard residue; d: D form. The star is where a group is joined. FITC = O=C1OC2(c3ccc(O)cc3Oc3cc(O)ccc32)c2ccc(NC(=S)*)cc21; Phe(4-F) = N[C@@H](Cc1ccc(F)cc1)C(=O)O; d2Nal = N[C@H](Cc1ccc2ccccc2c1)C(=O)O; dNle = CCCC[C@@H](N)C(=O)O

Key:
[1] = target: panel of five arbitrarily selected control proteins; test: FA binding to control proteins
A549 lung cancer cells = test: Flow cytometry of cellular uptake of FITC-labeled peptides; format: cell-based, human; settings: 5 μM, 30 min
caspase-3 activity = test: Caspase-3 activity in H1299 cells; format: cell-based, human; settings: 10 μM, 3 h
Ras-B-Raf interaction = test: Ras-B-Raf co-immunoprecipitation in H358 cells; format: cell-based, human; settings: anti-Ras precipitation, anti-B-Raf immunoblot
How it was run: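 H358 lung cancer cells treated with increasing test compound concentrations. Lysates immunoprecipitated with anti-Ras antibody and co-precipitated B-Raf detected by anti-B-Raf immunoblot. Whole-cell lysate blotted alongside.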

phosphorylation of MEK = test: EGF-stimulated MEK phosphorylation in H1299 cells; format: cell-based, human
How it was run: (§1)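 H1299 cells exposed to a range of test compound concentrations for 10 min, then stimulated with EGF (50 ng/ml) for 5 min before lysis. Phospho-Akt (Thr308) and phospho-MEK detected by immunoblot, with total Akt and MEK blotted alongside.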

lung cancer cells [2] = test: Cell permeability of hits; format: cell-based, human; settings: qualitative
How it was run: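 A549 lung cancer cells given 5 μM FITC-labelled test compound for 30 min. Uptake viewed live by confocal microscopy with DRAQ5 nuclear counterstain. Total cell-associated fluorescence measured by flow cytometry against untreated control cells.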

Ras-Raf interaction = Ras-Raf interaction (Homo sapiens, UniProt P01116, G12V); test: Homogeneous time-resolved fluorescence; format: binding; settings: Gln-8 replaced with L- or D-arginine, versus 9A1-4
Ras-Raf interaction, sequence (P01116 1-188 isoform P01116-2 G12V): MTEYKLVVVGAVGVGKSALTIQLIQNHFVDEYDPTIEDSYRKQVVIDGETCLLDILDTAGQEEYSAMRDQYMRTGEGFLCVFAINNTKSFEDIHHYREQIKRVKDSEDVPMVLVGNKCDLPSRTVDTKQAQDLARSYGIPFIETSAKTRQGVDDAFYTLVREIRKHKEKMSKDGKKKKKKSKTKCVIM

[3] = system: phosphorylation of Akt at Thr308; test: EGF-stimulated Akt Thr308 phosphorylation in H1299 cells; format: cell-based, human
How it was run: as §1

H1299 cells = test: Annexin-FITC / propidium iodide flow cytometry of treated H1299 cells; format: cell-based, human; settings: 10 μM, 3 h
K-Ras = K-Ras (Homo sapiens, UniProt P01116, G12V); test: Fluorescence anisotropy; format: binding; settings: fluorescence anisotropy in solution
K-Ras, sequence (P01116 1-188 isoform P01116-2 G12V): as above

lung cancer cells [4] = test: Anti-proliferative activity against lung cancer cells; format: cell-based, human; settings: qualitative

## CCCC[C@H]1NC(=O)[C@H]([C@@H](C)O)NC(=O)[C@@H](C)NC(=O)[C@H](CCCNC(=N)N)NC(=O)[C@H](CCCNC(=N)N)NC(=O)[C@H](CCCCNC(=S)Nc2ccc3c(c2)C(=O)OC32c3ccc(O)cc3Oc3cc(O)ccc32)NC(=O)[C@@H](Cc2ccc3ccccc3c2)NC(=O)[C@H](CCCNC(=N)N)NC(=O)[C@H](Cc2ccc(F)cc2)NC(=O)[C@H](Cc2c[nH]c3ccccc23)NC(=O)[C@H](CCC(N)=O)NC1=O [FITC-9A5] (cyclo(QW[Phe(4-F)]R[d2Nal]K(FITC)RR[dA]T[dNle]))
[1]
  Kd: ≥ 30 µM
A549 lung cancer cells
  fold more efficient cell entry than FITC-9A54: ~ 5 fold

## CCCC[C@H]1NC(=O)[C@H]([C@@H](C)O)NC(=O)[C@@H](C)NC(=O)[C@H](CCCNC(=N)N)NC(=O)[C@H](CCCNC(=N)N)NC(=O)[C@H](CCCNC(=N)N)NC(=O)[C@@H](Cc2ccc3ccccc3c2)NC(=O)[C@H](CCCNC(=N)N)NC(=O)[C@H](Cc2ccc(F)cc2)NC(=O)[C@H](Cc2c[nH]c3ccccc23)NC(=O)[C@H](CCC(N)=O)NC1=O [9A5] (cyclo(QW[Phe(4-F)]R[d2Nal]RRR[dA]T[dNle]))
caspase-3 activity
  fold increase in caspase-3 activity: 2.3 fold
Ras-B-Raf interaction
  inhibition of Ras-B-Raf interaction in cells: dose-dependently inhibited
Phosphorylation of MEK; H1299 cells
  concentration abolishing MEK phosphorylation: ≥ 12 µM
Phosphorylation of MEK; time-course experiment
  exposure time at which dephosphorylation of MEK was largely complete: 10 min
Lung cancer cells [2]
  cell permeability: improved cell permeability
Ras-Raf interaction
  fold higher affinity for K-Ras: ~ 4 fold
[3]; H1299 cells
  concentration abolishing Akt Thr308 phosphorylation: ≥ 12 µM
[3]; time-course experiment
  exposure time at which dephosphorylation of Akt was largely complete: 10 min
H1299 cells
  annexin-FITC and propidium iodide staining: positive

## CCCC[C@H]1NC(=O)[C@H]([C@@H](C)O)NC(=O)[C@@H](C)NC(=O)[C@H](CCC(N)=O)NC(=O)[C@H](CCCNC(=N)N)NC(=O)[C@H](CCCNC(=N)N)NC(=O)[C@@H](Cc2ccc3ccccc3c2)NC(=O)[C@H](CCCNC(=N)N)NC(=O)[C@H](Cc2ccc(F)cc2)NC(=O)[C@H](Cc2c[nH]c3ccccc23)NC(=O)[C@@H](CO)NC1=O [9A] (cyclo([dS]W[Phe(4-F)]R[d2Nal]RRQ[dA]T[dNle]))
Lung cancer cells [2]
  cell permeability: cell permeable
K-Ras
  binding to K-Ras: strong binding
Lung cancer cells [4]
  anti-proliferative activity: weak anti-proliferative activity

## CCCC[C@H]1NC(=O)[C@H]([C@@H](C)O)NC(=O)[C@@H](C)NC(=O)[C@@H](CCCNC(=N)N)NC(=O)[C@H](CCCNC(=N)N)NC(=O)[C@H](CCCNC(=N)N)NC(=O)[C@@H](Cc2ccc3ccccc3c2)NC(=O)[C@H](CCCNC(=N)N)NC(=O)[C@H](Cc2ccc(F)cc2)NC(=O)[C@H](Cc2c[nH]c3ccccc23)NC(=O)[C@H](CCC(N)=O)NC1=O [9A6] (cyclo(QW[Phe(4-F)]R[d2Nal]RR[dR][dA]T[dNle]))
Lung cancer cells [2]
  cell permeability: improved cell permeability
Ras-Raf interaction
  fold higher affinity for K-Ras: ~ 4 fold
